The source of these data is ChEMBL document CHEMBL5096172, “Tricyclic Triazoles as σ1 Receptor Antagonists for Treating Pain” (J Med Chem, 2021).

Data set [1] is described as follows: Clearance in CD-1 mouse at 10 mg/kg, po by HPLC-MS/MS analysis relative to liver blood flow. It is filed as ADME, organism-based. To be noted: in vivo. In short, it runs like this:
(§1)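 Male Wistar rats (250−300 g, groups of 2) or male CD1 mice (25−30 g, groups of 16) dosed 10 mg/kg orally in 0.5% HPMC or 1 mg/kg iv in saline. Blood taken over time from saphenous vein or by intracardiac puncture into heparin tubes. Plasma spun at 4 °C, stored −80 °C, assayed by HPLC−MS/MS after protein precipitation. Noncompartmental analysis.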

Data set [2] is described as follows: Clearance in wistar rat at 10 mg/kg, po by HPLC-MS/MS analysis relative to liver blood flow. It is filed as ADME, organism-based. To be noted: in vivo. In short, it runs like this:
as §1

`Cc1cc(OCCN2CCOCC2)nn1-c1ccc2ccccc2c1`: the CL was found to be 65% in data set [1] and 109% in data set [2].
